Tn6 DDE FP: disrupts Tn6 cyclic peptide binding to fibrin D-Dimer-E complex. P02675. Fibrin DD(E) TRITC-Tn6 fluorescence polarization displacement. inhibition, % at 8.3 µM. 0.21% of 370,000 active;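 active means inhibition above a per-campaign cutoff: mean of compounds within control limits plus 3 SD, cut at about 15% in these data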;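 further: 0% = median of all compound wells on the plate and 100% = blocking peptide control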
Tn7 DDE FP: inhibitors of Tn7 peptide binding to human fibrin DD(E) | P02675 | FP displacement of FITC-Tn7 peptide from fibrin DD(E); 0% = median of compound wells per plate | inhibition, % at 8.3 µM | 0.13% of 370,000 active | AID 720508;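 active means inhibition above the mean of compounds falling within the control limits plus 3 SD of them, cut at about 14% in these data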;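 further: 0% = plate median of compound wells and 100% = 10 µM Aha-Tn7 peptide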
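Test system – human fibrin DD(E) · Times – 10 min preincubation, 3 h with tracer, room temperature · Detection – fluorescence polarization of the labelled Tn7 tracer · Measure – percent inhibition normalized to high-control wells · Benchmarks – high control wells with 10 µM unlabelled Aha-Tn7 peptide (full inhibition) · Repeats – singlicate testing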
SIAE primary: human SIAE inhibition, primary screen | inhibition, % at 9.66 µM | 0.69% of 370,000 active | AID 1053197 | SIAE FP-Rh probe binding, fluorescence polarization;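 active means inhibition above a cutoff: mean of compounds within the control limits plus 3 SD of those, cut at about 17% in these data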;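 further: 0% = plate median of compound wells and 100% = probe without SIAE protein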
HTRA1 inhibitor: blocks human HTRA1 serine peptidase; Q92743; recombinant HTRA1, FP-rhodamine activity-based probe, fluorescence polarization; inhibition, % at 5.96 µM; 0.5% of 340,000 active; in the data active means inhibition above about 36%;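 further: 0% = enzyme with DMSO and 100% = wells lacking enzyme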
TCR CD3 inh: inhibitors of human TCR-CD3 interaction; TAMRA-labeled TCR probe fluorescence, biochemical; inhibition, % at 9.4 µM; 0.37% of 360,000 active; AID 651800; in the data active means inhibition above about 19%;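 further: recombinant mutant TCR 2C K166C tagged with TAMRA read by polarization; 0% = receptor in buffer alone and 100% = receptor with positive control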
mABHD4 FP: inhibits mouse alpha/beta hydrolase domain 4. Q8VD66. purified mABHD4, FP-Rh probe fluorescence polarization. inhibition, % at 8.92 µM. 0.54% of 370,000 active. AID 720543;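 active means inhibition exceeding the mean over every tested compound plus 3 SD, cut at about 30% in these data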;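 further: 0% = plate median of compound wells and 100% = S159A mutant with DMSO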
Target sequence (Q8VD66 whole entry, looked up, the tested form may be a part): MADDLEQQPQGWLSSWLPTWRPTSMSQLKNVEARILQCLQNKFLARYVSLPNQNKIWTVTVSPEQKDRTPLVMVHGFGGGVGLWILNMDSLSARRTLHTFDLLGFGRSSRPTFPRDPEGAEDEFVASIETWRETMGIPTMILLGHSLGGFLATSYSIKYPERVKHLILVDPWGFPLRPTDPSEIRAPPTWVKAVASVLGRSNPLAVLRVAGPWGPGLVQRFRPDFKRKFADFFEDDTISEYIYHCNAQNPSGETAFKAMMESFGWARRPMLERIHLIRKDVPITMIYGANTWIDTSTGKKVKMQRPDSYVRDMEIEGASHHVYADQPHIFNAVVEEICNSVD
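Doses – 8.92 µM, single dose · Material – wild-type mouse ABHD4 protein · Replication – single well per compound (singlicate) · Measure – percent inhibition of probe binding, normalized to plate controls · Schedule – 45 min compound pre-incubation plus 60 min probe step, 25 °C · Detection – fluorescence polarization with parallel and perpendicular emission, 525/598 nm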
SIAE inh conf: human SIAE inhibition, confirmation. shares compounds with SIAE primary. SIAE FP-Rh activity-based probe, fluorescence polarization. inhibition, % at 9.66 µM. 13% of 2,300 active. AID 1117263;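 active means mean inhibition of the replicates above the hit cutoff set in the primary screen, cut at about 17% in these data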;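 further: 0% = SIAE with DMSO and probe and 100% = probe without SIAE; inhibitors lower polarization as more probe stays unbound to SIAE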
An asterisk follows results filed as active; x = no result given. In the library only some 1.8% were active in any assay of this set; here they are far more common.

SMILES | Tn6 DDE FP | Tn7 DDE FP | SIAE primary | HTRA1 inhibitor | TCR CD3 inh | mABHD4 FP | SIAE inh conf
Cc1nc(SCC(=O)N(CC(C)C)C2CCS(=O)(=O)C2)c2ccccc2n1 (stereo not drawn) | -8 | 5 | 17* | 3 | 0 | 3 | -1
O=C(OCc1cn([C@H]2CN(C(=O)C3CCCCC3)[C@@H](c3ccc(Cl)cc3)C[C@@H]2O)nn1)c1ccccc1 | -3 | -3 | 2 | -47 | -2 | -16 | x
Cc1c(C(=O)Nc2ccc3c(c2)CCC3)cccc1[N+](=O)[O-] | -4 | -5 | 18* | -8 | -3 | 2 | -2
COCCNC(=O)c1nc2ccccc2s1 | 1 | 0 | 19* | 4 | -1 | 0 | -2
CC(C)c1ccc(NC(=O)Nc2nc(C(N)c3ccccc3)cs2)cc1 (stereo not drawn) | -10 | 0 | 5 | x | -3 | 17 | x
CCOc1ccc(C(=O)CSc2nnc3ccccn23)cc1 | 3 | -2 | 5 | -4 | -2 | 5 | x
Cn1c(CCN2CCN(c3ccccn3)CC2)nc2cc(NC(=O)COc3ccccc3)ccc21 | 5 | -1 | 70* | 0 | 0 | -3 | 1
O=C(CSc1nc2ccccc2c(=O)n1-c1ccc(F)cc1)Nc1ccc(Cl)c(S(=O)(=O)N2CCOCC2)c1 | 4 | 3 | -58 | -48 | 13 | -58 | x
CCOC(=O)N1CCN(Cc2c(F)cccc2F)CC1 | 3 | 2 | 4 | 6 | 6 | 12 | x
COC(=O)[C@]12C[C@H](CC(=O)NCc3cccc(C(F)(F)F)c3)C(=O)N(CCC3=CCCCC3)C1=C[C@H](C(C)C)O[C@@H]2C1CC1 | -1 | 1 | -4 | x | x | -9 | x
COc1cccc(CN2CCNC(=O)C2CC(=O)NCc2cn3ccccc3n2)c1OC (stereo not drawn) | 4 | 1 | 22* | 2 | 4 | -5 | -3
COc1cccc(C(=O)N(C)Cc2c(C)nn(C3CCS(=O)(=O)C3)c2C)c1 (stereo not drawn) | 5 | -5 | 4 | -2 | -5 | 4 | x
O=C(Nc1ccc2ccccc2c1)c1cccc([N+](=O)[O-])c1 | 2 | -1 | 29* | -17 | 12 | -8 | -29
COc1ccc(NC(=O)c2cc3c(Cl)nc4ccccc4c3s2)cc1OC | -2 | -9 | 26* | -4 | -6 | 14 | -4
Cc1csc(=O)n1CCC(=O)OC(C)C(=O)NCc1ccccc1 (stereo not drawn) | 1 | -8 | -4 | 3 | 2 | -12 | x
NS(=O)(=O)c1cccc(NC(=O)CSc2ncnc3ccccc23)c1 | -4 | -2 | -7 | -7 | -6 | -14 | x
CSCC[C@H](NC(=O)[C@@H]1Cc2ccccc2CN1)C(=O)Nc1ccc2c(c1)OCO2 | -1 | 4 | 18* | 20 | -10 | 11 | 1
COc1ccc(Nc2nnc(SC(C(=O)Nc3ccc(OC)c(Cl)c3)c3ccccc3)s2)cc1 (stereo not drawn) | -17 | 0 | 20* | -40 | -10 | -11 | -3
CC1(C(=O)NS(=O)(=O)Cc2ccccc2)CCN1C(=O)C1(c2ccc(Cl)cc2)CC1 (stereo not drawn) | -4 | -10 | 0 | x | -14 | 0 | x
Cc1ccccc1-c1ccc2c(c1)[C@@H]1C[C@H](N(C)C(=O)Nc3ccccc3)[C@H]([C@H](C)O)CN1CC2 | 1 | -2 | -1 | x | -4 | -9 | x
C/C(=N\NC(=O)CCc1c[nH]c2ccccc12)c1ccc([N+](=O)[O-])cc1 | -1 | 0 | 18* | -4 | -3 | 2 | 4
CCN(C(=O)COC(=O)/C=C/c1cnc2ccccc2n1)C1CCS(=O)(=O)C1 (stereo not drawn) | -3 | -1 | 28* | 3 | 0 | -1 | -1
O=C(CSc1nc2c(c(=O)n1-c1ccccc1)SCC2)NCC1CCCO1 (stereo not drawn) | -6 | 0 | 31* | 6 | -1 | -3 | -4
Cc1cnc(C(=O)Oc2ccc(-c3ccccc3)cc2)cn1 | -3 | -2 | 17* | -3 | -2 | 3 | -7
CCN(CC)CCCN(C(=O)c1ccc(F)cc1)c1nc(-c2ccc(OC)cc2)cs1 | 4 | -2 | 24* | -2 | 0 | 2 | 4
SMILES | Tn6 DDE FP | Tn7 DDE FP | SIAE primary | HTRA1 inhibitor | TCR CD3 inh | mABHD4 FP | SIAE inh conf
Cc1ccc(NC(=O)c2ccccc2OCC(=O)Nc2ccccc2F)cc1S(=O)(=O)N(C)C | -4 | -1 | -82 | -125 | -5 | -49 | x
CCOC(=O)N1CCN(C(=O)C[C@H]2C[C@@]3(C(=O)OC)C(=C[C@H](C(C)C)O[C@@H]3C3CC3)N(Cc3ccco3)C2=O)CC1 | -2 | -2 | -1 | x | x | 2 | x
COc1ccc(N2CC(C(=O)Nc3nc4ccc(F)cc4s3)CC2=O)c(OC)c1 (stereo not drawn) | 9 | -1 | 5 | -4 | -4 | 4 | x
O=C(N/N=C/c1cn(-c2ccccc2)nc1-c1cc2ccccc2o1)c1ccccc1Br | -9 | -3 | 1 | -42 | -1 | -17 | x
Cc1ccc(NC(=S)Nc2cccc3ccccc23)cc1 | 2 | 1 | 6 | 4 | -9 | 7 | x
COc1ccc(O)c(/C=N/Nc2nc(C)cc(-c3ccccc3)n2)c1 | -3 | 3 | 22* | 6 | -2 | 7 | 6
CN(C)CCCn1c(NCc2ccc3c(c2)OCO3)nc2ccccc21 | -1 | 4 | 18* | 3 | 3 | 1 | 5
CSC(=Nc1ccccc1)C1=C(O)COC1=O | 5 | 10 | 4 | 0 | 8 | 1 | x
CCN1CCN(CCC(=O)Nc2cc(OC)ccc2OC)CC1 | -5 | 0 | 20* | 0 | -2 | 4 | 6
O=C(/C=C/c1ccccc1)NC(=S)Nc1ccccc1O | -8 | 4 | 24* | -15 | 10 | 0 | -3
Cc1cccc(-c2nnc(SCC(=O)c3ccc(O)cc3O)n2C)c1 | 12 | 5 | 17 | -6 | -5 | 2 | x
COc1cc(/C=N/Nc2nc(-c3ccc(S(=O)(=O)N(C)C)cc3)cs2)ccc1O | -3 | -3 | 17* | 8 | -10 | 12 | 8
C/C(=N\Nc1ccc(Cl)c(C(=O)O)c1)c1cccs1 | -5 | -1 | -3 | 2 | 0 | 7 | x
O=C(CN(CCc1ccccc1)C(=O)c1csnn1)NCc1ccc(F)cc1 | -8 | 4 | 0 | 1 | 5 | -6 | x
COc1cccc(Nc2nc(-c3cccc(N4C(=O)c5ccccc5C4=O)c3)cs2)c1 | 1 | -5 | 24* | -1 | 2 | 11 | -1
Nc1nc2c(ncn2[C@@H]2O[C@H](C(=O)NCC(F)(F)F)[C@@H](O)[C@H]2O)c(=O)[nH]1 | -1 | 1 | 4 | x | -5 | -4 | x
O=C(COc1ccc2cc(-c3ccccc3)c(=O)oc2c1)NCC1CCC(C(=O)O)CC1 (stereo not drawn) | -3 | -4 | -4 | -1 | 7 | 4 | x
